# Assay outcomes deposited in PubChem BioAssay by several laboratories.
# Most compounds without a hit are left out; they make up all but 1.2% or so of the library.
# SR-BI HDL uptake: mouse SR-BI HDL lipid transfer inhibition | Q61009 | ldlA[mSR-BI] CHO cells, DiI-HDL uptake fluorescence, 3 h | inhibition, % at 12.5 µM | 320,000 compounds, 0.96% hits | AID 488896;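 active = mean replicate inhibition of at least 70% and a set share of replicates each scoring 70 or more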;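 note: 0% = median of neutral control wells and 100% = median of positive control wells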
# Target sequence (Q61009 whole entry, looked up): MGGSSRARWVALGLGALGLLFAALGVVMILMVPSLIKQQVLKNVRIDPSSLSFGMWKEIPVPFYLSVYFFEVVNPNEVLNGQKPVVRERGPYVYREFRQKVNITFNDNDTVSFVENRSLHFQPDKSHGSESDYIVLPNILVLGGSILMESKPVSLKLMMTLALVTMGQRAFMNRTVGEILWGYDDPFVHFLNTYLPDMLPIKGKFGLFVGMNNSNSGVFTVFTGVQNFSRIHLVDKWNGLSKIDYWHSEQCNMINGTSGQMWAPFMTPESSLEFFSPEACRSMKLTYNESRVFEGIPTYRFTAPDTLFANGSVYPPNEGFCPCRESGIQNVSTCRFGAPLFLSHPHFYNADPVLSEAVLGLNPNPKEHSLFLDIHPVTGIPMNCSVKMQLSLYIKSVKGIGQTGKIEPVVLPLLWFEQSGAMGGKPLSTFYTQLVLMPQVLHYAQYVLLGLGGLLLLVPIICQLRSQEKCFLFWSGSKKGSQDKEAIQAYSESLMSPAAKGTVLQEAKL
# FN deposit inh: fibronectin deposition inhibition; 350,000 compounds, 0.086% hits; AID 743247; AH1F fibroblasts, Alexa488-fibronectin deposition fluorescence, overnight; inhibition, % at 12.6 µM;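 active = mean inhibition across replicates of 30% or more, regardless of how many single replicates reach that level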;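 note: positive control wells lacked labelled fibronectin entirely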
#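 Assay system: AH1F fibroblasts assembling fluorescent fibronectin matrix; Amount: 10000 AH1F cells per well; Buffer or medium: DMEM, 2% serum; Probe or stimulus: Alexa488-fibronectin, 24 nM final in well; Doses: single compound dose, delivered by pin transfer; Incubation: 1 h adhesion, overnight exposure; Measured by: fluorescence 485/525 nm; Read-out: fibronectin deposition inhibition.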
# Efflux pump inh: blocks antifungal efflux pumps in multiplex yeast assay; S. cerevisiae Candida pump triplex, Nile Red efflux; inhibition, % at 10 µM; 330,000 compounds, 0.44% hits; AID 485275;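 active = plate passing quality check with inhibition over a set limit, or well fluorescence over plate mean plus 4 SD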;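 note: Nile Red retained in pooled yeast measured as flow cytometry median fluorescence; 0% = buffer negative control and 100% = Enniatin B positive control; higher means more Nile Red kept so more efflux inhibition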
# CaV13 ICDI inh: Primary screen for inhibitors of IQ motif and Ca2+-dependent inactivation inhibitor domain binding in CACNA1D, Förster resonance energy transfer in living cells, … | AID 743397 | 340,000 compounds, 0.098% hits | HEK cells, CFP/YFP FRET ICDI-IQ, plate reader, 10 min; percent FRET-ratio fall versus neutral wells | inhibition, % at 12.3 µM;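 active = mean replicate inhibition of at least 30% and at least 1% of replicates passing that level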;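 note: 0% = median of the neutral control wells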
# SR-BI DiI-HDL act: activators of SR-BI mediated HDL lipid uptake. CHO ldlA[mSR-BI] cells, DiI-HDL uptake fluorescence, 3 h; 100 = double the neutral-control signal. activation, % at 12.5 µM. 320,000 compounds, 0.096% hits;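 active = mean replicate activation of at least 60% and every replicate at or above 60%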;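 note: 0% = median plate neutral-control signal and 100% = twice that signal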
#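 system = CHO ldlA[mSR-BI] cells, LDL receptor-null, SR-BI overexpressing | medium = Ham's F12 with 0.5% BSA, HEPES 25 mM, pH 7.4 | probe or stimulus = DiI-HDL 10 µg/mL | compound dosing = single-point compound dose | incubation = compound exposure 3 h, 37 °C | technique = DiI fluorescence, bottom read | read-out = cell-associated DiI fluorescence as measure of HDL uptake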
# Cmpd fluor yeast: counter-screen for efflux pump inhibitors: compound fluorescence | shares compounds with Efflux pump inh | S. cerevisiae AD/pABC3, flow cytometry | fluorescence ratio to DMSO, % at 10 µM | 1,700 compounds, 4% hits;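 active = fluorescence ratio to DMSO above its plate's cutoff, the plate mean ratio plus 5 SD, cut at about 210% in these data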;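 note: unstained yeast with no Nile Red so the signal is compound autofluorescence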
# Mdr1 pump inh: Candida Mdr1 efflux pump inhibition; shares compounds with Efflux pump inh; S. cerevisiae AD/CaMDR1, Nile Red efflux, flow cytometry; inhibition, % at 10 µM; 1,700 compounds, 1% hits; AID 588518; in the data active = inhibition above about 26%;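 note: 0% = DMSO vehicle and 100% = reference inhibitor; higher means more Nile Red retained so more efflux inhibition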
# CaCdr2 efflux inh: Candida Cdr2 efflux pump inhibition; shares compounds with Efflux pump inh; S. cerevisiae AD/CaCDR2, Nile Red retention, flow cytometry; Nile Red retention ratio vs DMSO, % at 10 µM; 1,700 compounds, 4% hits; AID 588520; in the data active = Nile Red retention ratio vs DMSO above about 190%;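 note: higher ratio means more blocking of Cdr2 efflux of the dye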
# CaCdr1 efflux inh: inhibitors of Candida albicans Cdr1 efflux pump. shares compounds with Efflux pump inh. S. cerevisiae AD/CaCDR1, Nile Red efflux, flow cytometry. inhibition, % at 10 µM. 1,700 compounds, 1% hits. AID 588522;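 active = inhibition above the screen-wide mean plus twice its standard deviation, cut at about 32% in these data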
# The depositor's hits bear a star; . = no result given; + = active, no number; ! = a repeat was not active.
SMILES,SR-BI HDL uptake,FN deposit inh,Efflux pump inh,CaV13 ICDI inh,SR-BI DiI-HDL act,Cmpd fluor yeast,Mdr1 pump inh,CaCdr2 efflux inh,CaCdr1 efflux inh
Cc1c(C(=O)OCC(C)C)[nH]c2c1C(=O)CC(c1ccco1)C2 (configuration not stated),66,3,0,-13,-66,.,.,.,.
CCC1COC(c2cccn2Cc2ccc(Cl)cc2)=N1 (configuration not stated),-2,-4,0,-6,2,.,.,.,.
Cc1cc(NS(=O)(=O)c2ccc(NC(=O)CCN3C(=O)c4ccccc4C3=O)cc2)no1,-27,.,0.9*,-6,27,99,0,99,0
COc1ccc(-c2cc(C(=O)N3CCCC(C(F)(F)F)C3)c3ccccc3n2)cc1OC (configuration not stated),34,0,0.4*,-6,-34,105,0,110,0
CC[C@@H]1CC=CC[C@H](C)Oc2ccccc2C(=O)N(C)[C@@H](C(C)C)C(=O)N1 (mixture of isomers),.,-7,.,.,.,.,.,.,.
COC(=O)C[C@@H]1C[C@H]2c3cc(NC(=O)c4cccnc4)ccc3O[C@H]2[C@@H](CO)O1,.,-1,.,.,.,.,.,.,.
Cc1cccc2c(N=NC(=O)c3ccc(NS(=O)(=O)c4cccs4)cc3)c(O)[nH]c12,5,-6,0,-15,-5,.,.,.,.
COc1cc(N)ccc1Cc1ccc(N)cc1OC,3,-11,0.5*,-5,-3,101,0,114,0
CNC[C@@H]1OCCCC[C@H](C)Oc2ccc(NC(=O)NC(C)C)cc2C(=O)N([C@H](C)CO)C[C@H]1C,.,5,.,.,.,.,.,.,.
COc1ccccc1-c1sc2ccccc2c1-c1ccc(OCCN2CCOCC2)cc1,27,0,0,-5,-27,109,0,100,0
CO[C@@H]1CN(C)C(=O)c2ccc(NC(C)=O)cc2OC[C@@H](C)N(S(=O)(=O)c2cn(C)cn2)C[C@@H]1C,.,15,.,.,.,.,.,.,.
C[C@@H]1CCCCO[C@H](CN(C)Cc2ccc(Cl)c(Cl)c2)[C@H](C)CN([C@@H](C)CO)C(=O)c2cc(NS(=O)(=O)c3ccc(F)cc3)ccc2O1,.,-15,.,.,.,.,.,.,.
O=C1NN(c2ccccc2)C(=O)/C1=C/c1ccc(-c2ccc(C(=O)O)cc2)o1,-29,1,0,-16,29,.,.,.,.
Cc1ccc(C(C)C)cc1OCC(=O)Nc1nnc(C2CC2)s1,-10,-11,0,-6,10,101,0,106,0
C[C@H]1C/C=C\C[C@H](c2ccc3c(c2)OCO3)NC(=O)[C@H](c2ccccc2)CC(=O)N1,.,-8,.,.,.,.,.,.,.
O=C(O)C[C@H]1CC[C@@H](NC(=O)Nc2ccccc2)[C@@H](CO)O1,.,-6,.,.,.,.,.,.,.
CNC[C@H]1Oc2ccc(NS(C)(=O)=O)cc2C(=O)N(C)C[C@H]1C,.,-2,.,.,.,.,.,.,.
CN1C(=O)/C(=C/c2ccc(C(F)(F)F)cc2)Sc2ccc(C(=O)N3CCN(c4ccccn4)CC3)cc21,39,-3,0.7*,-8,-39,100,0,112,0
C=CCn1c(=O)c2ccccc2n2c(SCC(=O)Nc3sc(C)c(CC)c3C(=O)OCC)nnc12,-4,1,0.5*,-5,4,99,0,116,0
CCc1ccc(C2=NN(S(C)(=O)=O)C(c3cccs3)C2)cc1 (configuration not stated),-11,-10,3.0*,-3,11,125,1,151,1
Cn1c(=O)c2c(SCC(=O)NCC3CCCO3)nc(-c3ccccc3Cl)nc2n(C)c1=O (configuration not stated),45,.,0.8*,.,-45,81,0,87,0
CCOc1ccc(N2C(=O)CC(N(C)Cc3ccccc3)C2=O)cc1 (configuration not stated),-12,4,15*,-4,12,103,0,100,0
CC(=O)n1c2ccccc2c2ccccc21,-10,4,0,-6,10,.,.,.,.
CC(=O)Nc1ccc2c(c1)C(=O)N(C)C[C@@H](C)[C@@H](CN(C)C)O2,.,-1,.,.,.,.,.,.,.
O=C(N/N=C/c1ccccc1C(=O)O)c1cccc(S(=O)(=O)N2CCOCC2)c1,1,11,0,-2,-1,.,.,.,.
SMILES,SR-BI HDL uptake,FN deposit inh,Efflux pump inh,CaV13 ICDI inh,SR-BI DiI-HDL act,Cmpd fluor yeast,Mdr1 pump inh,CaCdr2 efflux inh,CaCdr1 efflux inh
CC(C)NC(=O)N[C@H]1C=C[C@H](CC(=O)N2CCCCC2)O[C@H]1CO,.,-2,.,.,.,.,.,.,.
O=C(Nc1ccc2nc3n(c(=O)c2c1)CCCCC3)c1cc([N+](=O)[O-])ccc1F,2,7,0.7*,-4,-2,94,0,90,0
O=C(Nc1ccc2c(c1)[C@@H]1C[C@@H](CC(=O)N3CCOCC3)O[C@@H](CO)[C@@H]1O2)C1CCC1,.,1,.,.,.,.,.,.,.
CCOC(=O)CC(=O)c1cc(OC)c(OC)c(OC)c1,10,18,0.8*,-5,-10,118,0,106,0
COc1ccc2nccc(/C=C/c3ccnc4ccc(OC)cc34)c2c1,.,4,0.7*,-12,.,100,0,172,0
O=C(NC(=S)N1CCN(Cc2ccc3c(c2)OCO3)CC1)c1ccc(Cl)cc1,30,.,28*,-6,-30,103,0,110,0
O=C(C[C@H]1C=C[C@@H](NC(=O)Cc2cccnc2)[C@@H](CO)O1)Nc1ccc(-c2ccccc2)cc1,.,3,.,.,.,.,.,.,.
Cc1cccc(-c2nc(S(=O)(=O)c3ccc(F)cc3)c(NCCCN3CCOCC3)o2)c1,-35,-5,7.4*,-10,35,94,0,91,0
CCn1cc(CNC(=O)c2cccc([N+](=O)[O-])c2)c(C)n1,-26,8,11*,-19,26,101,0,107,0
CCOC(=O)c1cc(-c2ccccc2)n[nH]1,-9,-1,0,-7,9,.,.,.,.
CO[C@@H]1CN(C)C(=O)c2ccc(NC(=O)c3ccccc3)cc2OC[C@H](C)N(C(C)=O)C[C@@H]1C,.,-2,.,.,.,.,.,.,.
CCOC(=O)C(NC(=O)CC)(Nc1ccccc1)C(F)(F)F (configuration not stated),.,6,5.5*,-19,.,93,0,94,0
C[C@H]1CN(C)C(=O)c2cccc(N(C)C)c2O[C@@H]1CN(C)S(C)(=O)=O,.,-5,.,.,.,.,.,.,.
COc1ccccc1CN1CCN(C(=O)c2cccc3ccccc23)CC1,.,4,0,-15,.,.,.,.,.
